The list is not random: actives were taken first. Their share in the collection is about 2.7%.
CHO parental Ca: ATP-evoked calcium signal inhibitors, parental CHO, primary screen, counter-screen for OX1R antagonist project, cell-based, fluorescence, Fluo-8 calcium dye; parental CHO-K1, ATP-induced calcium, Fluo-8 fluorescence; inhibition, % at 5.6 µM; 330,000 compounds, 0.63% hits; AID 463079, 2010;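 active means inhibition above that plate's mean sample inhibition plus 3 SD, cut at about 26% in these data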;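 further: 0% = ATP-challenged DMSO wells and 100% = DMSO wells without ATP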
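Assay system: parental CHO cells; Read-out basis: percent inhibition of ATP-evoked calcium rise, normalized to controls; Benchmarks: ATP and no-ATP DMSO wells; Compound dosing: single nominal dose of 5.6 µM per compound; Signal: Fluo-8 calcium dye fluorescence; Also added: ATP as calcium-mobilizing challenge; Repeats: singlicate.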
OXTR potentiate: human OXTR potentiators, primary screen, fluorescence, CHO-OTR cells, Fluo-8 calcium; Oxytocin receptor (Homo sapiens), P30559; Fluo-8 calcium fluorescence, potentiator mode; 0% = oxytocin EC15, 100% = EC100; activation, % at 3 µM; 320,000 compounds, 0.061% hits; AID 2445, 2010;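 active means activation above that plate's cutoff, the mean activation of tested compounds plus 3 SD, cut at about 6.6% in these data, passing the limit was not always enough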;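 further: 100% uses oxytocin at 75 nM as the full agonist control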
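assay system = CHO-OTR cells, human receptor | schedule = compound 6 min at room temperature before oxytocin, 100 s read | detection = Fluo-8 intracellular calcium fluorescence, ex 470-495, em 515-575 nm | evaluation = normalized max/min fluorescence ratio, % activation | control set = EC15 oxytocin alone as 0%, 75 nM oxytocin (EC100) as 100%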
OXTR ag: human OXTR agonists, primary screen, fluorescence, CHO-OTR cells, Fluo-8 calcium; 320,000 compounds, 0.32% hits; AID 2435, 2010; Fluo-8 calcium fluorescence; normalized: DMSO 0%, oxytocin 100%; activation, % at 3 µM;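 active means activation above the mean of all tested compounds plus 3 SD, cutoff set per screening run, cut at about 20% in these data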;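 further: peak over basal fluorescence ratio from a 100 s FLIPR kinetic read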
V1aR counter: agonists of human V1a receptor, primary screen, counter-screen for OXTR agonist project, fluorescence, CHO-V1R cells; Fluo-8 calcium fluorescence, agonist mode; 0% DMSO, 100% 3 nM vasopressin; activation, % at 3 µM; 320,000 compounds, 0.25% hits;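 active means activation above the mean activation of all tested compounds plus 3 SD, per screening run, cut at about 20% in these data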;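 further: signal is peak over basal fluorescence ratio across a 100 second FLIPR read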
Target sequence (P37288 whole entry, looked up): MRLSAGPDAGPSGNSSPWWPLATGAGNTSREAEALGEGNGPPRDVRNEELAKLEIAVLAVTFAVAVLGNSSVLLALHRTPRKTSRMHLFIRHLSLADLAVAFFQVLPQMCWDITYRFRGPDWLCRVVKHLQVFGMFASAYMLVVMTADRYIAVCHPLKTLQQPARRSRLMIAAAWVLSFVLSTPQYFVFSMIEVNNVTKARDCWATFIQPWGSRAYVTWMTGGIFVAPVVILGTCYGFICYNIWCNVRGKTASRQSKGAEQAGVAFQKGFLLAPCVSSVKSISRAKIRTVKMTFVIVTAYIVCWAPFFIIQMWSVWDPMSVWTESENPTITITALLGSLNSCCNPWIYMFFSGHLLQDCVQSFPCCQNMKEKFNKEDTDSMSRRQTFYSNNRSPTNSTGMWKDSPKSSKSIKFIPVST
OX1R antag-1: OX1R (HCRTR1) antagonists, primary screen, fluorescence, CHO/OX1R cells, Fluo-8 calcium, orexin A; 330,000 compounds, 0.43% hits; inhibition, % at 5 µM; Orexin/Hypocretin receptor type 1 (Homo sapiens), O43613; Fluo-8 calcium fluorescence;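 active means inhibition above its plate's threshold, mean inhibition of all tested compounds on the plate plus 3 SD, cut at about 37% in these data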;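 further: 0% = orexin A challenge wells and 100% = SB-334867-A antagonist wells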
OX1R antag-2: antagonists of human orexin 1 receptor (OX1R); AID 485270, 2010; OX1R-expressing cells, FRET antagonist read-out; 330,000 compounds, 1.8% hits; Orexin/Hypocretin receptor type 1 (Homo sapiens), O43613; inhibition, % at 6.6 µM; in the data active means inhibition mostly above about 38%, no sharp cut-off; inactive means mostly below about 40%;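 further: 0% = agonist challenge alone and 100% = reference antagonist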
OX1R Ca confirm: OX1R (HCRTR1) antagonists, confirmation, fluorescence, CHO/OX1R cells, Fluo-8 calcium, orexin A; orexin A calcium Fluo-8 fluorescence; 1,100 compounds, 38% hits; shares compounds with OX1R antag-1; inhibition, % at 5 µM; in the data active means inhibition above about 29%;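 further: 0% = agonist challenge alone and 100% = reference antagonist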
CHO Ca counter: ATP-evoked calcium inhibition in parental CHO, counter-screen for OX1R antagonist project, cell-based, fluorescence, CHO-K1, triplicate. ATP-induced calcium, Fluo-8 fluorescence. shares compounds with OX1R antag-1. 1,100 compounds, 9.3% hits. AID 492965, 2010. inhibition, % at 5.6 µM;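 active means inhibition above a per-plate limit, the mean inhibition of that plate's test compounds plus 3 SD, cut at about 25% in these data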;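 further: 0% = ATP challenge with DMSO and 100% = DMSO without ATP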
OX1R HTRF conf: OX1R (HCRTR1) antagonists, confirmation, cell-based, HTRF; shares compounds with OX1R antag-2; OX1R-expressing cells, HTRF antagonist assay; inhibition, % at 6.6 µM; 1,800 compounds, 49% hits; AID 492964, 2010; in the data active means inhibition above about 55%;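 further: CHO cells expressing OX1R stimulated with orexin A at about EC80; 0% = agonist challenge alone and 100% = reference antagonist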
CHO-K1 HTRF: signal inhibition in parental CHO-K1 cells, counter-screen for OX1R antagonist project, cell-based, HTRF; shares compounds with OX1R antag-2; HTRF counterscreen; inhibition, % at 6.6 µM; 1,800 compounds, 48% hits; AID 493232, 2011; in the data active means inhibition above about 17%;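 further: 0% = agonist challenge with vehicle and 100% = vehicle alone without agonist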
* hit, by the source's call; / = not tested or not shown.

SMILES	CHO parental Ca	OXTR potentiate	OXTR ag	V1aR counter	OX1R antag-1	OX1R antag-2	OX1R Ca confirm	CHO Ca counter	OX1R HTRF conf	CHO-K1 HTRF
Cn1c2ccccc2c(=O)c2ccc(-c3ccc4c(c3)OCO4)cc21	-21	-7	0	0	-37	50	/	/	/	/
COc1cc(/C=C/C(=O)OCC(=O)Nc2cc(S(=O)(=O)N3CCCC3)ccc2Cl)cc(OC)c1OC	-13	-4	1	3	-13	2	/	/	/	/
Cc1cc(C)nc(NC(=O)/C=C/c2ccc(Cl)cc2Cl)c1	-22	-5	-2	0	43	92*	-5	-5	63*	3
CCOC(=O)c1cnc(SCc2nc(N)nc(Nc3ccccc3)n2)nc1N	-27	1	-2	0	38	73*	35*	-24	48	6
O=C(Nc1ccccc1)/C(=C/c1cccnc1)NC(=O)c1ccccc1	-21	-6	0	0	-21	12	/	/	/	/
Cc1cc(NC(=O)CSc2nc3ccccc3[nH]2)n(-c2ccccc2)n1	-35	-6	0	2	61*	60*	27	-18	62*	-9
CCSc1nnc(NC(=O)c2ccc3ccccc3n2)s1	-1	-2	-2	0	79*	94*	43*	-2	92*	7
O=C(N/N=C/C(Br)=C/c1ccccc1)c1cc(-c2ccco2)[nH]n1	-12	-6	0	0	26	73*	50*	7	87*	9
NS(=O)(=O)c1ccc(Nc2ccc3nonc3c2[N+](=O)[O-])cc1	-6	0	0	0	-12	90*	/	/	63*	110*
COc1cccc(/C=C/C(=O)NCc2ccc3c(c2)OCO3)c1	3	-11	0	-1	-7	19	/	/	/	/
N#C/C(=C\Nc1ccc2c(c1)OCCO2)c1nc2ccccc2[nH]1	-10	-10	-2	-2	28	91*	12	-11	74*	10
CCN(c1ccccc1)S(=O)(=O)c1ccc(C(=O)Nc2ccncc2)cc1	7	-10	5	4	4	26	/	/	/	/
COc1ccc(N(CC(=O)NCCc2ccc(C)cc2)S(=O)(=O)c2c(C)noc2C)cc1	-4	-9	-1	1	27	55*	34*	-20	84*	4
Cc1ccnc(NS(=O)(=O)c2cc([N+](=O)[O-])ccc2C)c1	0	-4	0	0	30	48	7	17	/	/
c1ccc2nc(-c3nc4ccccc4o3)ccc2c1	-21	-2	-2	-1	24	97*	46*	-8	98*	5
CCSC1=C(C#N)C(c2ccccc2Cl)C(C(=O)c2cccs2)C(O)(C(F)(F)F)N1 (configuration not stated)	-6	-22	0	2	95*	95*	77*	-13	89*	0

High-throughput results: PubChem BioAssay, The Scripps Research Institute Molecular Screening Center
